# Assay outcomes (PubChem)
# PREPL inhibitor = inhibits the human prolyl oligopeptidase-like enzyme | recombinant PREPL, fluorescence polarization activity-based probe | Q4J6C6 | actives 0.68% (n = 320,000) | inhibition, % at 5.96 µM; in the data active = inhibition above about 43%;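 note: 0% = enzyme with DMSO and 100% = wells lacking enzyme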
# MEKK2mut PB1 HTS = signal of MEK5 binding to mutant human MEKK2 PB1 domain | bead flow cytometry, Alexa488-MEK5 binding to MEKK2 mutant | percent response, % at 10 µM | actives 0.35% (n = 290,000); in the data active = percent response above about 24%, passing the limit was not always enough
# Apaf-1 inh = blocks human Apaf-1 apoptosome activity | actives 0.71% (n = 330,000) | inhibition, % at 20 µM | reconstituted apoptosome caspase-3 activity, DEVD-Rh110 fluorescence; active = inhibition of at least 40% at 20 µM;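 note: plate controls were DMSO wells for no effect and DEVD-CHO caspase inhibitor wells for full effect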
#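 Material: biochemical Apaf-1 apoptosome reconstitution. Medium: Hepes buffer, pH 7.5. Also added: cytochrome c activation, bis-DEVD rhodamine 110 substrate. Timing: 30 min compound preincubation, 50 min activation, room temperature. Measured by: rhodamine 110 fluorescence at Ex 480/Em 540 nm.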
# MEKK2 WT-MEK5 = raises or lowers MEK5 binding to wildtype human MEKK2 PB1 domain. Q9Y2U5. bead flow cytometry, Alexa488-MEK5 binding to MEKK2 WT; actives lie on both sides. binding response (% of control), % at 10 µM. actives 1.1% (n = 290,000); in the data active = binding response below about 67% or above about 130%
# UBC13 polyUb = human UBC13 polyubiquitination inhibition | inhibition, % at 20 µM | P61088 | actives 0.47% (n = 330,000) | AID 485273 | UBC13 polyubiquitin chain formation, TR-FRET; in the data active = inhibition above about 45%, passing the limit was not always enough
# Target sequence (P61088 whole entry, looked up): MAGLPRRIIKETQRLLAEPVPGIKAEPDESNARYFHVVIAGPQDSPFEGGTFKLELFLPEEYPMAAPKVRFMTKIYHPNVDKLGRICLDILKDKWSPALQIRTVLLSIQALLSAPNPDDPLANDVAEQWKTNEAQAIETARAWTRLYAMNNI
# MEKK3 PB1 HTS = modulators (inhibitors or enhancers) of MEK5 binding to human MEKK3 PB1 domain; bead-based flow cytometry, Alexa488-MEK5 binding to MEKK3; actives lie on both sides; 0 = blocked by unlabeled MEK5, 100 = vehicle; binding response (% of control), % at 10 µM; actives 1.4% (n = 290,000); AID 1529;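 active = binding response more than 3 SD above or below the average of its plate-row segment, actives on both sides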;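 note: Alexa488 bead fluorescence after subtracting the streptavidin-only scavenger bead signal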
# MEKK2wt confirm = raises or lowers MEK5 binding to wildtype human MEKK2, retest | shares compounds with MEKK3 PB1 HTS | AID 1892 | binding response (% of control), % at 10 µM | actives 2.4% (n = 5,900) | bead flow cytometry, Alexa488-MEK5 binding to MEKK2 WT; actives lie on both sides; in the data active = binding response below about 16% or above about 210%; inactive = in between
# MEKK2mut confirm = signal of MEK5 binding to mutant human MEKK2, retest; percent response, % at 10 µM; bead flow cytometry, Alexa488-MEK5 binding to MEKK2 mutant; shares compounds with MEKK3 PB1 HTS; actives 2% (n = 5,900); AID 1893; in the data active = percent response mostly above about 71%, no sharp cut-off; inactive = mostly below about 38%;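 note: higher means compound restores mutant binding toward wildtype level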
# MEKK3-MEK5 inh = confirmation of inhibitors of MEK5 binding to human MEKK3; binding response (% of control), % at 10 µM; AID 1894; actives 1.8% (n = 5,900); bead flow cytometry, Alexa488-MEK5 binding to MEKK3; hits give low values; shares compounds with MEKK3 PB1 HTS;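 active = binding response below 72% of control, or above a set upper limit, though filed actives all read lower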;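 note: 100% = DMSO only wells and 0% = binding blocked by excess unlabeled MEK5; lower values mean stronger disruption of MEK5 binding to MEKK3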
# Numbers without * were called inactive; . = no result shown; [ ] = dose if it differs, or a comment. The list is not random: actives were taken first. Their share in the collection is about 3.1%.
SMILES,PREPL inhibitor,MEKK2mut PB1 HTS,Apaf-1 inh,MEKK2 WT-MEK5,UBC13 polyUb,MEKK3 PB1 HTS,MEKK2wt confirm,MEKK2mut confirm,MEKK3-MEK5 inh
Cc1cc(-c2csc(NCc3ccccc3)n2)c(C)n1C,.,1.0,.,-10.0*,.,84.0,.,.,.
O=C(c1cccc2nccnc12)N1CCCC(Nc2ccc(F)c(F)c2)C1 (centres undefined),6.5,15.0,2.4,107.0,-14.6,106.0,.,.,.
C=C(C)C(=O)Nc1cccc(C2=NOC3(C2)C[C@@H](C(N)=O)N(C(=O)/C=C/C=C/C)C3)c1 (some centres undefined),-12.1,-37.0,-326.2,70.0,-136.3,68.0*[inhibitor],90.0,-46.0,86.0
Cc1ccc(CNC(=O)C2CCCN2S(=O)(=O)c2ccc(Cl)cc2)cc1 (centres undefined),0.7,6.0,-15.9,116.0,2.5,113.0,.,.,.
COc1cc2ccccc2cc1C(=O)NC(=S)Nc1cc(C(=O)O)ccc1C,.,0.0,13.1,110.0,-12.0,129.0*,100.0,0.0,103.0
Nc1ccccc1C(=O)NCCN1CCNC1=O,6.3,5.0,-12.0,107.0,4.3,104.0,.,.,.
CN(C)CCCN1C(=O)C(O)=C(C(=O)c2cccs2)C1c1cccc([N+](=O)[O-])c1 (centres undefined),-4.0,-84.0,2.9,1.0*[inhibitor],-7.6,2.0*[inhibitor],99.0,1.0,102.0
COc1cccc(CC2(CO)CCCN(Cc3cc4ccccc4[nH]3)C2)c1 (centres undefined),-26.7,30.0,8.1,148.0*,13.9,103.0,144.0,20.0,103.0
CCCCN(C(=O)c1ccc(S(=O)(=O)N(C)C)cc1)c1nc2ccccc2s1,2.9,-3.0,-0.6,93.0,7.4,92.0,.,.,.
CCNc1nc(-c2cc(C)n(Cc3ccco3)c2C)cs1,19.6,-29.0,3.7,-21.0*,-7.8,79.0,.,.,.
COc1ccc(-c2csc(N(CCCN(C)C)C(=O)c3ccc(C)cc3)n2)cc1,-45.0,10.0,10.7,127.0,17.2,99.0,.,.,.
COc1ccc(/C=C(/C#N)C(=O)Nc2ccccc2C)cc1C(=O)O,-4.8,0.0,0.9,106.0,11.1,108.0,.,.,.
N#CCCN(NC1=NS(=O)(=O)c2ccccc21)C(=O)c1ccccc1Br,-12.4,2.0,-2.6,100.0,1.8,100.0,.,.,.
COc1ccc([N+](=O)[O-])cc1NC(=O)CSc1ccc2ccccc2c1,9.3,0.0,1.3,108.0,-15.5,148.0*,104.0,-2.0,103.0
CC(C)(C)n1nnnc1C(c1cccnc1)N(Cc1ccccc1)Cc1cccs1 (centres undefined),7.4,-21.0,23.0,2.0*[inhibitor],0.9,2.0*[inhibitor],101.0,-4.0,102.0
CC(=O)c1c(N2CCN(C)CC2)[nH]c(-c2ccccc2)nc1=S,12.2,47.0*,0.0,23.0*,-1.3,99.0,118.0,9.0,104.0
CCOC(=O)c1ccc(NC(=O)CCc2nc(-c3ccccc3Cl)no2)cc1,-38.3,0.0,17.3,103.0,7.6,105.0,.,.,.
O=[N+]([O-])c1cc2c(cc1CN1CCN(CCOCCO)CC1)OCO2,-0.4,23.0,14.9,149.0*,-9.2,112.0,99.0,-1.0,99.0
CCCn1c(N)c(C(=O)COc2ccc(Br)cc2F)c(=O)n(C)c1=O,16.4,0.0,-1.7,101.0,-6.7,103.0,.,.,.
c1cnc2ccc3ncccc3c2c1,11.2,-13.0,6.0,93.0,-7.6,94.0,.,.,.
O=C(O)c1ccc(CNCc2cccc(Oc3ccccc3)c2)cc1,-8.7,9.0,0.4,105.0,-2.1,106.0,.,.,.
CCOC(=O)c1c(C)n(C)c2ccc(OC(=O)c3ccc([N+](=O)[O-])cc3)cc12,22.2,-1.0,-5.8,103.0,-6.7,138.0*,102.0,3.0,103.0
